Series [1] deals with T1, Multidrug efflux pump subunit AcrB (Escherichia coli (strain K12)) (UniProt P31224).
T1 sequence (whole entry): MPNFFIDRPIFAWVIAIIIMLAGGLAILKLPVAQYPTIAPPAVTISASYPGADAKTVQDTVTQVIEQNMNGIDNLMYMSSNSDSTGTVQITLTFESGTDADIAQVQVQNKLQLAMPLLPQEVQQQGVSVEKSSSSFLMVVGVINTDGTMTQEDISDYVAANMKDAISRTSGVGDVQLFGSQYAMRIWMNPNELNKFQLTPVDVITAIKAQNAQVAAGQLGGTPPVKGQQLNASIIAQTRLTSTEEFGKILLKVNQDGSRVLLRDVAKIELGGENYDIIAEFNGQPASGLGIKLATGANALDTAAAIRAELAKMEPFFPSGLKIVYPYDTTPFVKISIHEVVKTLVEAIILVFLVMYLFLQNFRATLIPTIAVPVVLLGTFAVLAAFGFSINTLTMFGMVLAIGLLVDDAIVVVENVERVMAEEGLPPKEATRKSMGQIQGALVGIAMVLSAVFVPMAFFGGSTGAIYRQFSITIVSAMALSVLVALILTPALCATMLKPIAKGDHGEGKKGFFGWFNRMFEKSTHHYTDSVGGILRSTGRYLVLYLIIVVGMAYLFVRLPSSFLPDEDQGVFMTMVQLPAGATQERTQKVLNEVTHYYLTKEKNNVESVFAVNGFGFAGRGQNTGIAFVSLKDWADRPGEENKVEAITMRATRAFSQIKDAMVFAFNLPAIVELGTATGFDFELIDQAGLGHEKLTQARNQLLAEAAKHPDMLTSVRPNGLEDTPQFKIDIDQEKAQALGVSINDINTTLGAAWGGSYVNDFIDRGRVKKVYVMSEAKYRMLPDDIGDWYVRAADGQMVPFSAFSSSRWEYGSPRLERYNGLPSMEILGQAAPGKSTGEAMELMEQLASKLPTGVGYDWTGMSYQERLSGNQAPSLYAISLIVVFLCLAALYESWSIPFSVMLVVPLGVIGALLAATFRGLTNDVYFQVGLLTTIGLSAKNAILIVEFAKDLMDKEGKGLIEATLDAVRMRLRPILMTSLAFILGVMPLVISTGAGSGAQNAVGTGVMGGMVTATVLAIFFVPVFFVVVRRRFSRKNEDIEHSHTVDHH
Conditions: Escherichia coli BW25113; dose 16.0 µg/ml; call rule not given here.

For series [2], the target named is T1, Multidrug efflux pump subunit AcrB (Escherichia coli (strain K12)). Kind of series: Inhibition of AcrB in multidrug-resistant Escherichia coli BW25113 assessed as potentiation of erythromycin-induced antibacterial activity by measuring erythromycin MIC at 16 ug/ml by checkerboard titration method (reference value: 64 ug/ml). The conditions noted are these: dose 16.0 µg/ml.

The subject of series [3] is Cell membrane. Kind of series: Induction of inner membrane permeabilization in wild type Escherichia coli BW25113 assessed as perturbation of proton motive force at 32 ug/ml measured after 10 mins in presence of CCCP and glucose by Di0C2(3) probe based fluorescence assay. The conditions noted are these: escherichia coli bw25113, 10 min, dose 32 µg/ml. A digest of the protocol: (§1)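 Cell suspensions were left untreated or exposed to 8-128 µg/mL compound for 10 min. DiOC₂(3) was then added and fluorescence followed to a plateau. Cells were re-energized with 0.5% glucose, and the rise in fluorescence was read as membrane-potential build-up. CCCP was added last to dissipate the potential.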

The target in series [4] is T1, Multidrug efflux pump subunit AcrB (Escherichia coli (strain K12)). The series is described as follows: Inhibition of AcrB in multidrug-resistant Escherichia coli BW25113 assessed as potentiation of levofloxacin-induced antibacterial activity by measuring levofloxacin MIC at 64 ug/ml by checkerboard titration method (reference value: 0.06 ug/ml). The conditions noted are these: dose 64.0 µg/ml.

Series [5] deals with Cell membrane. The series is described as follows: Induction of outer membrane permeabilization in wild type Escherichia coli BW25113 assessed as increase in nitrocefin hydrolysis at 64 ug/ml in presence of CCCP by spectroscopic analysis. The conditions noted are these: dose 64 µg/ml. In a few lines:
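Intact E. coli were treated with 10 μM CCCP to block nitrocefin efflux, then given compound, nothing, or polymyxin B as permeabilizer control. Nitrocefin was added, and hydrolysis by periplasmic β-lactamase was followed as the rise in absorbance at 490 nm. Duplicate experiments were run on different days.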

Series [6] concerns the target T1, Multidrug efflux pump subunit AcrB (Escherichia coli (strain K12)). The series is described as follows: Inhibition of AcrB in multidrug-resistant Escherichia coli BW25113 assessed as potentiation of tetraphenylphosphonium-induced antibacterial activity by measuring tetraphenylphosphonium MIC at 8 ug/ml by checkerboard titration method (reference value: 1024 ug/ml). Conditions: dose 8.0 µg/ml.

Series [7] has the same target. Kind of series: Inhibition of AcrB in multidrug-resistant Escherichia coli BW25113 assessed as potentiation of levofloxacin-induced antibacterial activity by measuring levofloxacin MIC at 32 ug/ml by checkerboard titration method (reference value: 0.06 ug/ml). The conditions noted are these: dose 32.0 µg/ml.
Series [8] shares this target. Conditions: Escherichia coli BW25113; dose 128.0 µg/ml.
For series [9] the target is unchanged. The conditions noted are these: Escherichia coli BW25113; dose 64.0 µg/ml.
Series [10] shares this target. The conditions noted are these: Escherichia coli BW25113; dose 32.0 µg/ml.
Series [11] concerns Cell membrane. The series is described as follows: Induction of inner membrane permeabilization in wild type Escherichia coli BW25113 assessed as perturbation of proton motive force at 64 ug/ml measured after 10 mins in presence of CCCP and glucose by Di0C2(3) probe based fluorescence assay. Conditions: escherichia coli bw25113, 10 min, dose 64 µg/ml. In a few lines: as §1
Series [12] deals with T1, Multidrug efflux pump subunit AcrB (Escherichia coli (strain K12)). The series is described as follows: Inhibition of AcrB in multidrug-resistant Escherichia coli BW25113 assessed as potentiation of erythromycin-induced antibacterial activity by measuring erythromycin MIC at 32 ug/ml by checkerboard titration method (reference value: 64 ug/ml). Conditions: dose 32.0 µg/ml.

Series [13] shares this target. Kind of series: Inhibition of AcrB in multidrug-resistant Escherichia coli BW25113 assessed as potentiation of chloramphenicol-induced antibacterial activity by measuring chloramphenicol MIC at 32 ug/ml by checkerboard titration method (reference value: 8 ug/ml). Conditions: dose 32.0 µg/ml.

In brackets after ≈: the same amount, converted by molar mass.

Consider `CC1(C)CC(=O)c2ccc(OCC(=O)Nc3ccc(C#N)c(C(F)(F)F)c3)cc2O1`, for which the MIC in series [1] worked out at 16 µg/mL (≈ 38.2 µM); in series [2] it was 64 µg/mL; in [4], 0.06 µg/mL; in series [6] it was 1020 µg/mL; in series [7], 0.06 µg/mL; in series [8] it was 16 µg/mL (≈ 38.2 µM). Moreover, the MIC in [9] stood at 16 µg/mL (≈ 38.2 µM); in [10] it was 16 µg/mL (≈ 38.2 µM); in series [12], 64 µg/mL; in [13] it was 8 µg/mL. Besides, the Activity entry in series [3], in series [5] and in [11] was “Not Active” in each case.

Values taken from ChEMBL document CHEMBL4732114, “Design and structural optimization of novel 2H-benzo[h]chromene derivatives that target AcrB and reverse bacterial multidrug resistance” (Eur J Med Chem, 2021).
